Bioassay records: PubChem BioAssay, several laboratories
In the library only some 2.1% were active in any assay of this set; here they are far more common.
MC4R antagonist – blocks human MC4R cAMP signaling; AID 540295; inhibition, % at 6.5 µM; 360,000 compounds, 0.48% hits; MC4R-expressing cells, MTII-stimulated cAMP, LANCE TR-FRET;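 active = inhibition above its plate's cutoff, the mean of tested wells on that plate plus 3 SD, cut at about 29% in these data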;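 note: 0% = Melanotan II alone and 100% = Melanotan II plus saturating MCL0020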
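system = U2OS cells with stable human MC4R expression | also added = Melanotan II challenge after compound preincubation | dosing = one concentration, 6.5 µM nominal | incubation = compound 30 min, challenge 1 h, detection 1 h | measured by = TR-FRET with Eu-cAMP and labeled anti-cAMP, 671 nm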
CFTR F508del cor – correctors of CFTR F508del function in bronchial epithelial cells; 350,000 compounds, 0.36% hits; CFBE cells, YFP halide quenching; stimulated with forskolin plus potentiator P3; % fluorescence drop versus neutral controls; activity (quench increase), % at 7.58 µM; AID 720511;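 active = mean added fluorescence quench of at least 8% versus neutral control, with both replicates also reaching 8%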;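 note: cells transiently co-express mutant CFTR-F508del with the halide-sensitive YFP; corrector assay measuring rescue of mutant channel to the surface after 24 h compound exposure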
SMARCA2 activ – SMARCA2 function activation, primary screen. MG213 cells, MMTV-luciferase reporter, dexamethasone, overnight. activation, % at 9.1 µM. 370,000 compounds, 1% hits; in the data active = activation above about 7.8%;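 note: 0% = vehicle wells and 100% = reference activator wells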
MC4R barr agon – activates human MC4R beta-arrestin recruitment. P32245. U2OS MC4R beta-arrestin complementation, luminescence; percent of melanotan II response, DMSO zero. activation, % at 8.9 µM. 360,000 compounds, 0.98% hits. AID 540308;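 active = activation above a per-plate cutoff, the mean activation of sample wells on that plate plus 3 SD, cut at about 8% in these data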
MC4R barr conf – human MC4R beta-arrestin agonism confirmation; shares compounds with MC4R barr agon; 2,400 compounds, 31% hits; activation, % at 8.9 µM; AID 602192; U2OS MC4R beta-arrestin recruitment, luminescence; scaled DMSO 0%, Melanotan II 100%;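 active = mean activation across replicates above the hit cutoff set in the earlier primary screen, cut at about 8% in these data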
MOR-DOR barr ag – activates mu-delta opioid heterodimer, MC4R agonist counter-screen; shares compounds with MC4R barr agon; U2OS PathHunter beta-arrestin, beta-gal luminescence; percent of deltorphin B response, DMSO zero; activation, % at 9.2 µM; 2,400 compounds, 5.8% hits;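 active = mean activation across replicates exceeds the hit threshold derived in the earlier primary screen, cut at about 18% in these data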;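 note: 100% = deltorphin B at 0.9 µM final and 0% = DMSO alone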
Target sequence (P35372 whole entry, looked up): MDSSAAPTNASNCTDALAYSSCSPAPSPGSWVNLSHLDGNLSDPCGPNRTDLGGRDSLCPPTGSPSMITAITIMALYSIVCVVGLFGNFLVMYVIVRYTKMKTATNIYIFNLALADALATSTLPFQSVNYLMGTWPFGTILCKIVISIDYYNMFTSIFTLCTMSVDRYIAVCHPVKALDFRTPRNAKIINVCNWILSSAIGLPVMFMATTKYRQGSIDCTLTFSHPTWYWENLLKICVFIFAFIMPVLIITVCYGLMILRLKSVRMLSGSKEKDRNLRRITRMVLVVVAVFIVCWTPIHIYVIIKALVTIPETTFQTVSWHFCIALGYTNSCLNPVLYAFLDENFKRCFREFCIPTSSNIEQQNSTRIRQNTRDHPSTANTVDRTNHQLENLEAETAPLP
Target sequence (P41143 whole entry, looked up): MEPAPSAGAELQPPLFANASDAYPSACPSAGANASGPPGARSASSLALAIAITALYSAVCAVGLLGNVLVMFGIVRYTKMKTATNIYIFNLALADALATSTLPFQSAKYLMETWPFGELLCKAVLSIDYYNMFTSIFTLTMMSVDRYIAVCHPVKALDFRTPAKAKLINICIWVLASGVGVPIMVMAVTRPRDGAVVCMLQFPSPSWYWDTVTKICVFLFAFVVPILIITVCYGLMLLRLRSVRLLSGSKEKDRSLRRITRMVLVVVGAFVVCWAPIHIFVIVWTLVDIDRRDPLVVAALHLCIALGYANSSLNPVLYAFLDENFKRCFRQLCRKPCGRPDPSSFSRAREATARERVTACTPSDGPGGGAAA
Starred values were filed as active, the others as inactive; · = no result given.

SMILES | MC4R antagonist | CFTR F508del cor | SMARCA2 activ | MC4R barr agon | MC4R barr conf | MOR-DOR barr ag
Cc1cc(C)c2c(N)c(C(=O)Nc3ccccc3Br)sc2n1 | -1 | -1 | 0 | 10.0* | 0 | 5
COc1ccc(N=c2oc3c(OC)cccc3cc2C(=O)NCc2ccco2)c(OC)c1 | 17 | · | · | 32* | 13* | 25*
C[C@H]1CN([C@@H](C)CO)C(=O)c2cc(NS(=O)(=O)c3cn(C)cn3)ccc2O[C@H]1CN(C)S(=O)(=O)c1ccc(Cl)cc1 | · | 2 | · | · | · | ·
CCCNC(=O)C(Cc1ccc(Cl)cc1)NC(=O)c1ccc(-c2ccccc2)cc1 (configuration not stated) | 5 | -3 | -2 | 14* | 2 | 17
N=C(N)c1ccc(N=Nc2c(O)ccc3c2[nH]c2ccccc23)cc1 | 0 | -1 | -1 | 10.0* | 10* | 17
COc1ccc(NC(=O)N(C)C[C@@H]2Oc3ccc(NC(=O)CCN4CCOCC4)cc3C(=O)N([C@@H](C)CO)C[C@@H]2C)cc1 | · | 0 | · | · | · | ·
Cc1cc(C(=O)Nc2ccc3c(c2)C(=O)N(C)[C@H]2CC[C@H](CC(=O)Nc4ccc(Cl)cc4)O[C@@H]2CO3)no1 | · | -1 | · | · | · | ·
Cc1ccc(-c2nnn(CC(=O)N(CC(=O)NC3CCCC3)c3ccc(F)c(Cl)c3)n2)o1 | 6 | · | 0 | 10* | 1 | 5
NC(=S)N/N=C/c1cc([N+](=O)[O-])ccc1OCCOc1ccccc1 | -12 | · | -1 | 16* | 2 | 4
CC(C)(C)c1ccc(S(=O)(=O)NNC(=O)c2cc3ccccc3[nH]2)cc1 | 10 | -3 | 2 | 17* | 8 | 16
O=C(O)CCN1C(=O)/C(=C/c2cn(-c3ccccc3)nc2-c2cccs2)SC1=S | 9 | 6 | -2 | 27* | 1 | 2
COc1ccc(-c2sc3ccc(N4CCOCC4)cc3c2C#CC(C)(C)O)cc1 | 18 | 2 | 1 | 23* | 8 | 2
C[C@H](CO)N1C[C@H](C)[C@@H](CN(C)C)Oc2cc(Br)ccc2S1(=O)=O | · | -3 | · | · | · | ·
CCc1ccc(CNC(=O)C2CCCN(c3nnc(C)c4c(C)n(-c5ccccc5)nc34)C2)cc1 (configuration not stated) | 13 | -4 | -1 | 19* | 2 | 3
CCOc1ccc(CC2S/C(=N/N=C/c3ccco3)NC2=O)cc1 (configuration not stated) | 10 | 1 | 3 | 14* | 5 | 5
COc1ccc(C(CC(=O)O)c2ccc3c(c2)OCO3)cc1 (configuration not stated) | 6 | -1 | -2 | -2 | · | ·
O=C(COc1ccccc1)Nc1nnc(COc2ccccc2)s1 | 2 | -1 | 2 | 9.9* | -5 | 3
Cc1ccc(S(=O)(=O)Nc2ccc3c(c2)C(=O)N([C@@H](C)CO)C[C@@H](C)[C@H](CN(C)C(=O)Nc2ccc4c(c2)OCO4)OCCCC[C@@H](C)O3)cc1 | · | 0 | · | · | · | ·
Cc1n[nH]c(C)c1S(=O)(=O)N(CC(=O)N1CCc2ccccc21)c1ccc(C(C)C)cc1 | -28 | 0 | -1 | 13* | 8 | 7
CCOc1ccc(N(CC(=O)Nc2ccc(F)c(F)c2)S(=O)(=O)c2c(C)noc2C)cc1 | -1 | -1 | -1 | 9.6* | 1 | 7
CCCNC(=O)C(Cc1ccc(Cl)cc1)NC(=O)c1ccc(C#N)cc1 (configuration not stated) | 3 | 0 | 1 | 1 | · | ·
Cc1ccc2c(c1)c1c(n2CC(O)Cn2c(C)nc3ccccc32)CCCC1 (configuration not stated) | -2 | 1 | -1 | 9.6* | 4 | 8
Cc1ccc(S(=O)(=O)Nc2ccc3c(c2)C(=O)N([C@@H](C)CO)C[C@H](C)[C@@H](CN(C)Cc2ccc4c(c2)OCO4)OCCCC[C@H](C)O3)cc1 | · | 3 | · | · | · | ·
CC(C)COC(=O)N(C)C[C@@H]1OCc2ccccc2-c2c(n(C)c3ccccc23)C(=O)N([C@@H](C)CO)C[C@@H]1C | · | 0 | · | · | · | ·
C[C@H]1CN([C@@H](C)CO)C(=O)c2cc(C#CC3CCCCC3)cnc2O[C@H]1CN(C)CC1CC1 | · | 2 | · | · | · | ·
SMILES | MC4R antagonist | CFTR F508del cor | SMARCA2 activ | MC4R barr agon | MC4R barr conf | MOR-DOR barr ag
CCCN1[C@@H]2c3ccc(-c4ccc(F)cc4)c(=O)n3C[C@@H]2[C@@H](CO)[C@@H]1C(=O)N[C@@H](C)c1ccccc1 | · | 0 | · | · | · | ·
O=C(Nc1ccc(Br)cc1)C(c1ccccc1)c1ccccc1 | 4 | -3 | 1 | 11* | 4 | 7
Cc1cccc(NC(=O)/C(C#N)=C\c2ccc(C(=O)O)cc2)c1 | 14 | 2 | 0 | -1 | · | ·
Cc1cccc(N(C(=O)C(F)(F)F)C(C(=O)NC2CCCCC2)c2cccs2)c1 (configuration not stated) | 14 | · | -1 | 20* | 7 | 10
COCC(=O)Nc1ccc2c(c1)OC[C@@H](C)N(C(=O)C1CCCC1)C[C@@H](C)[C@@H](OC)CN(C)C2=O | · | 2 | · | · | · | ·
O=[N+]([O-])C(=C1SCCS1)C(=C(Cl)Cl)N1CCCCC1 | 3 | -1 | 1 | -2 | · | ·
COc1ccc(CCNC(=O)c2c(O)c3c([nH]c2=O)CCCC3)cc1 | 16 | · | -3 | 10* | 8.6* | 5
N#C/C(=C/c1cn(-c2ccccc2)nc1-c1cccc(S(=O)(=O)N2CCCC2)c1)C(=O)NCc1ccco1 | 25 | · | -3 | 0 | · | ·
N#C/C(=C\c1cn(Cc2ccccc2)c2ccccc12)C(=O)NCc1ccco1 | 7 | · | -2 | 17* | 1 | 3
COc1ccc(-c2onc(C)c2-c2ccc(C(=O)OC(C)C)o2)c(O)c1 | 14 | · | -2 | 12* | 7 | 9
CCNC(=O)C[C@H]1C=C[C@@H](NC(=O)C2CC2)[C@H](CO)O1 | · | 2 | · | · | · | ·
C=CCNC(=O)NC(=O)COC(=O)/C(C#N)=C/c1cc(C)n(CCC(C)C)c1C | 3 | · | -1 | 10* | 7 | 10
O=c1[nH]c(CSc2nnc(Nc3ccccc3)s2)nc2ccccc12 | 6 | 3 | 0 | 9.7* | 2 | 3
O=C(CC1c2ccccc2Oc2ccccc21)Nc1ccccc1C(F)(F)F | 5 | · | -3 | 17* | 4 | 8
O=C(COc1ccc(-c2ccccc2)cc1)N/N=C/c1cc(O)ccc1Br | 0 | 0 | 0 | 37* | 13* | 5
O=C(C[C@@H]1CC[C@H](NC(=O)NC2CCCC2)[C@@H](CO)O1)NCc1ccc(F)cc1 | · | 0 | · | · | · | ·
O=C(Cc1cccs1)Nc1cccc(-c2nc3cc4ccccc4cc3[nH]2)c1 | 19 | · | 4 | 11* | 14* | 6
CCOC(=O)/C(=N/O)C1=NC(C)(C)Cc2cc(C)c(C)cc21 | -6 | -2 | 2 | -1 | · | ·
CN(C)Cc1csc(NC(=O)Nc2ccccc2-c2ccccc2)n1 | 3 | -4 | -6 | -2 | · | ·
O=C(OC1CCN(c2ccc([N+](=O)[O-])cc2)CC1)c1ccccc1 | 2 | · | -3 | 20* | 2 | 6
COc1ccc(-n2nc3c(N4CCC(C(=O)NCCc5ccco5)CC4)nnc(C)c3c2C)cc1 | 5 | 0 | 0 | -2 | · | ·
C[C@@H]1CCCCO[C@H](CN(C)C(=O)Nc2ccc(F)cc2)[C@@H](C)CN([C@H](C)CO)C(=O)c2cc(NC(=O)Nc3ccc(C(F)(F)F)cc3)ccc2O1 | · | 1 | · | · | · | ·
